This passage reports inhibition, Activity and IC50 results from ChEMBL document CHEMBL4270576, “Discovery of a benzenesulfonamide-based dual inhibitor of microsomal prostaglandin E2 synthase-1 and 5-lipoxygenase that favorably modulates lipid mediator biosynthesis in inflammation” (Eur J Med Chem, 2018).

Series [1] deals with T1, Polyunsaturated fatty acid 5-lipoxygenase (Homo sapiens) (UniProt P09917).
T1 sequence (whole entry): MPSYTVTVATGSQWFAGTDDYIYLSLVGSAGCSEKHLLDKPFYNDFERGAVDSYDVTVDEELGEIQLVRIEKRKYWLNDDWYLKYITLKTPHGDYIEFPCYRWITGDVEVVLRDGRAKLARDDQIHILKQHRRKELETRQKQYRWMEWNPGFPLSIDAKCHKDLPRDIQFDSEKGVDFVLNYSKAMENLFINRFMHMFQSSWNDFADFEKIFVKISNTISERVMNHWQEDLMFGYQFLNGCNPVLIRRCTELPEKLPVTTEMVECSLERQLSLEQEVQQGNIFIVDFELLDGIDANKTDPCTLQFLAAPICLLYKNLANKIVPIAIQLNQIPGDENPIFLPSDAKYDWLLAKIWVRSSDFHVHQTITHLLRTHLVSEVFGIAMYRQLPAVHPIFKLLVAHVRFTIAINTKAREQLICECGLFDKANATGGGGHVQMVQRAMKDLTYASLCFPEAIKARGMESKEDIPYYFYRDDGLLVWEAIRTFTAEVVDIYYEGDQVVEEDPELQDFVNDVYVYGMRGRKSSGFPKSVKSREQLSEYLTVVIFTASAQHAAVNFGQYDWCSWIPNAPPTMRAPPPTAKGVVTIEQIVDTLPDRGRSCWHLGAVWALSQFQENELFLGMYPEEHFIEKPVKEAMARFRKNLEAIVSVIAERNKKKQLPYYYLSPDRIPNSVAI
Put plainly: Inhibition of recombinant human 5-LO binding to FLAP expressed in HEK293 cells at 10 uM after 1 hr by DAPI staining-based immunofluorescence microscopic analysis. It counts as cell-based. Summed up:
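HEK293 cells stably expressing 5-LO/FLAP, treated with 10 µM compound for 10 min and then 2.5 µM A23187 for 20 min at 37 °C, fixed, and probed with anti-5-LO/anti-FLAP primaries. This was followed by oligonucleotide-linked secondaries (1 h, 37 °C), ligation, rolling-circle amplification and DAPI nuclear stain. Proximity ligation signals counted microscopically in 100 cells from three experiments.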

In series [2] the target is T2, Prostaglandin E synthase (Homo sapiens) (UniProt O14684).
T2 sequence (whole entry): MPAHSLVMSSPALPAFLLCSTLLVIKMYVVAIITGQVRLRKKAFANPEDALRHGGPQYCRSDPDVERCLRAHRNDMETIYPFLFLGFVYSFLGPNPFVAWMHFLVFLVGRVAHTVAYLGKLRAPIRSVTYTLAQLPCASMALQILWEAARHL
Nature of the series: Inhibition of mPGES-1 in LPS/IFNgamma-differentiated human M1 macrophages assessed as effect on PGE2 level at 3 uM preincubated for 15 mins followed by Escherichia coli (O6:K2:H1) challenge for 90 mins by LC-MS/MS analysis. Further details: scale not given: the % may be the effect or the level left. Summed up: (§1)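 Monocytes differentiated 6 days with GM-CSF (20 ng/ml) in RPMI/10% FCS, then polarized 48 h with LPS 100 ng/ml plus IFN-γ 20 ng/ml (M1). Cells (2 × 10^6) in PBS with 1 mM CaCl2 pre-incubated 15 min at 37 °C with 3 µM compound or 0.1% DMSO, then E. coli O6:K2:H1 (1:50) for 90 min. Methanol with deuterated standards added; SPE; UPLC-MS/MS; expressed as % of vehicle.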

Series [3] concerns the target T3, Cyclooxygenase (Homo sapiens, UniProt P35354+P23219). Nature of the series: Modulation of COX1/2-mediated PGF2a level in human M1 macrophages derived from LPS/IFNgamma-polarized human monocyte derived macrophages at 3 uM preincubated for 15 mins followed by Escherichia coli (O6:K2:H1) challenge for 90 mins by LC-MS/MS analysis. As to conditions: 1.5 h. It counts as protein assay. Summed up:
as §1

The species named for the next series is Homo sapiens. Nature of the series: Modulation of LO-mediated AT-PD1 level in human M2 macrophages derived from IL4-polarized human monocyte derived macrophages at 3 uM preincubated for 15 mins followed by Escherichia coli (O6:K2:H1) challenge for 90 mins by LC-MS/MS analysis. Summed up: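 Monocytes differentiated 6 days with M-CSF (20 ng/ml), then polarized 48 h with IL-4 20 ng/ml (M2). Cells (2 × 10^6) in PBS/1 mM CaCl2 pre-incubated 15 min at 37 °C with 3 µM compound or 0.1% DMSO, then challenged with E. coli O6:K2:H1 (1:50) for 90 min. Lipid mediators extracted by SPE with deuterated internal standards and quantified by UPLC-MS/MS as % of vehicle.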

Series [4] has as its target T1, Polyunsaturated fatty acid 5-lipoxygenase (Homo sapiens). Nature of the series: Inhibition of 5-LO in human M1 macrophages derived from LPS/IFNgamma-polarized human monocyte derived macrophages assessed as effect on 5-HETE level at 3 uM preincubated for 15 mins followed by Escherichia coli (O6:K2:H1) challenge for 90 mins by LC-MS/MS analysis. Set-up: scale not given: the % may be the effect or the level left. An outline of the steps:
as §1

Series [5] has the same target. Put plainly: Inhibition of nuclear localization of 5-LO (unknown origin) expressed in HEK293 cells at 10 uM preincubated for 10 mins followed by Ca2+ ionophore A23187 stimulation for 20 mins and measured after 1 hr by DAPI staining-based immunofluorescence microscopic analysis. It counts as cell-based. An outline of the steps:
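HEK293 cells stably expressing 5-LO and FLAP, on poly-L-lysine coverslips, pre-incubated 10 min with 10 µM compound or 0.1% DMSO, then stimulated with 2.5 µM A23187 for 20 min at 37 °C. After fixation and permeabilization, stained with anti-5-LO and anti-FLAP antibodies and fluorescent secondaries; imaged by immunofluorescence microscopy, 100 cells from three experiments.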

Series [6] addresses T4, Polyunsaturated fatty acid 5-lipoxygenase (Homo sapiens, UniProt P09917).
T4 sequence (P09917 whole entry): T1 sequence (whole entry)
Put plainly: Inhibition of 5-LO in human neutrophils using arachidonic acid as substrate assessed as reduction in 5-LO product formation preincubated for 15 mins followed by substrate addition measured after 10 mins in presence of Ca2+ ionophore A23187 by HPLC analysis. Summed up: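 Human neutrophils (5 × 10^6 in 1 ml PBS with 1 mg/ml glucose) pre-incubated 15 min at 37 °C with compound or 0.1% DMSO, then activated with 1 mM CaCl2 and 2.5 µM A23187, with or without 20 µM AA; 5-LO products measured after 10 min. Residual activity at 10 µM; IC50 by nonlinear regression from 4-5 concentrations; mean ± SEM, n=3-4.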

The test system of a further series is Mus musculus. Nature of the series: Antiinflammatory activity in zymosan induced CD-1 mouse model of inflammation assessed as reduction in leukocyte recruitment in air pouch at 10 mg/kg, ip preincubated for 30 mins followed by zymosan challenge and measured after 4 hrs by trypan blue staining-based burker's chamber method. It counts as functional, organism-based. Summed up: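 Air pouch formed by s.c. injection of 2.5 mL sterile air in CD-1 mice; on day 6, 10 mg/kg i.p. (2% DMSO/saline) given 30 min before 1 ml 1% w/v zymosan into the pouch. After 4 h, exudate collected with 1 ml saline and centrifuged; leukocytes counted in Burker chamber; LTB4 in supernatant by ELISA (ng/mL). n=6 mice per group.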

The target in series [7] is T3, Cyclooxygenase. Put plainly: Modulation of COX1/2-mediated TXB2 level in human M1 macrophages derived from LPS/IFNgamma-polarized human monocyte derived macrophages at 3 uM preincubated for 15 mins followed by Escherichia coli (O6:K2:H1) challenge for 90 mins by LC-MS/MS analysis. It counts as protein assay. The following applies: 1.5 h. An outline of the steps: as §1

The structures appear in SMILES notation. Calls of active or inactive are those of the source. The rule behind the calls is not given here.

By IC50 is commonly meant the concentration that gives 50% inhibition. `O=C(O)c1ccc(N(Cc2cccc(OCc3ccccc3)c2)S(=O)(=O)c2ccc(-c3ccccc3)cc2)cc1`: the inhibition entry in series [1] is “Active”. In addition, the Activity was determined as 72% in series [2]; 142% at Cyclooxygenase [3]; 106% in the series filed under Homo sapiens; 35% in series [4]; 92% on Cyclooxygenase [7]. The inhibition entry in series [5] was “inactive”. Besides, the IC50 in [6] worked out at 400 nM. Moreover, the result in the series with Mus musculus was Active.
